According to ChEMBL document CHEMBL2021883, “Amino acid, dipeptide and pseudodipeptide conjugates of ring-substituted 8-aminoquinolines: synthesis and evaluation of anti-infective, β-haematin inhibition and cytotoxic activities” (Eur J Med Chem, 2012):
Values after ≈ are worked out from the molar mass of the structure shown. Active and inactive are the calls of the source. Unless noted, no cut-off for these calls is given here.

Key:
Vero = experiment: Cytotoxicity against african green monkey Vero cells upto 23.8 […] by neutral dye assay; format: cell-based, Chlorocebus sabaeus
How it was run: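 Vero monkey kidney cells were exposed to compound up to a highest concentration of 23.8, with viability read by neutral red uptake.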

Cryptococcus neoformans = experiment: Antifungal activity against Cryptococcus neoformans; format: functional, organism-based
How it was run: (§1)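 Yeasts and A. fumigatus were tested by broth microdilution following the NCCLS antifungal standards. The highest test concentration was 20.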

Aspergillus fumigatus = experiment: Antifungal activity against Aspergillus fumigatus; format: functional, organism-based; how it was run: as §1
Leishmania donovani = experiment: Antileishmanial activity against Leishmania donovani promastigote by Alamar Blue assay; format: functional, organism-based
[1] = Selectivity index, ratio of IC50 for african green monkey Vero cells to IC50 for chloroquine-resistant Plasmodium falciparum W2; format: toxicity, cell-based; settings: Vero cells versus Plasmodium falciparum W2, read-out: Ratio IC50
Escherichia coli [2] = experiment: Antimicrobial activity against Escherichia coli ATCC 35218 by CLSI method; format: functional, organism-based
[3] = Selectivity index, ratio of IC50 for african green monkey Vero cells to IC50 for chloroquine-sensitive Plasmodium falciparum D6; format: toxicity, cell-based; settings: Vero cells versus Plasmodium falciparum D6, read-out: Ratio IC50
[4] = Inhibition of beta-hematin formation; format: functional
Plasmodium falciparum [5] = experiment: Antimalarial activity against chloroquine-sensitive Plasmodium falciparum D6 assessed as plasmodial LDH activity; format: functional, organism-based; settings: Plasmodium falciparum, D6; read-out: IC50
Plasmodium berghei [6] = experiment: Antimalarial activity against Plasmodium berghei blood-schizont in mouse malaria model assessed as elimination of parasitemia at 100 mg/kg, po for 4 days for 4 days measured after 7 days; format: functional, organism-based; design: dose 100 mg/kg
How it was run: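 P. berghei-infected mice, 6 per group, received compound orally once daily for 4 days at 10, 25, 50 or 100 mg/kg/day. "Active" meant all treated animals were parasitaemia-negative up to D+7. "Curative" meant complete parasite elimination with survival to D+60. Outcomes were recorded as cured/total.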

Plasmodium berghei [7] = experiment: Antimalarial activity against Plasmodium berghei blood-schizont in mouse malaria model assessed as elimination of parasitemia at 100 mg/kg, po for 4 days for 4 days measured after 4 days; format: functional, organism-based; design: dose 100 mg/kg
Staphylococcus aureus [8] = experiment: Antimicrobial activity against methicillin-resistant Staphylococcus aureus ATCC 43300 by CLSI method; format: functional, organism-based
Plasmodium falciparum [9] = experiment: Antimalarial activity against chloroquine-resistant Plasmodium falciparum W2 assessed as plasmodial LDH activity; format: functional, organism-based; settings: Plasmodium falciparum, W2; read-out: IC50
Staphylococcus aureus [10] = experiment: Antimicrobial activity against Staphylococcus aureus ATCC 29213 by CLSI method; format: functional, organism-based
Candida albicans [11] = experiment: Antifungal activity against Candida albicans at 20 ug/ml; format: functional, organism-based
How it was run: (§2)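 Broth dilution antifungal testing followed the NCCLS reference method for yeasts, with 20 as the highest test concentration. MIC was the lowest concentration with no detectable growth. MFC was the lowest concentration killing the organism.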

Candida albicans [12] = experiment: Fungicidal activity against Candida albicans at 20 ug/ml; format: functional, organism-based; how it was run: as §2
[13] = system: Mycobacterium intracellulare; experiment: Antimicrobial activity against Mycobacterium intracellulare ATCC 23068 by Franzblau method; format: functional, organism-based
Pseudomonas aeruginosa = experiment: Antimicrobial activity against Pseudomonas aeruginosa ATCC 27853 by CLSI method; format: functional, organism-based
How it was run: (§3)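 Antibacterial testing used CLSI/NCCLS broth dilution for aerobically growing bacteria, with 20 as the highest test concentration.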

Candida albicans [14] = experiment: Antifungal activity against Candida albicans; format: functional, organism-based; how it was run: as §1
Escherichia coli [15] = experiment: Antimicrobial activity against Escherichia coli ATCC 35218 at 20 ug/ml by CLSI method; format: functional, organism-based; how it was run: as §3
[16] = system: Mycobacterium intracellulare; experiment: Bactericidal activity against Mycobacterium intracellulare ATCC 23068 at 20 ug/ml by Franzblau method; format: functional, organism-based
Escherichia coli [17] = experiment: Bactericidal activity against Escherichia coli ATCC 35218 at 20 ug/ml by CLSI method; format: functional, organism-based; how it was run: as §3
[18] = system: Mycobacterium intracellulare; experiment: Antimicrobial activity against Mycobacterium intracellulare ATCC 23068 at 20 ug/ml by Franzblau method; format: functional, organism-based
Nakaseomyces glabratus = experiment: Antifungal activity against Candida glabrata; format: functional, organism-based; how it was run: as §1
[19] = Leishmania donovani, read-out: IC50

Compound | IC50 (Vero) | IC50 (Cryptococcus neoformans) [µg/mL] | MFC (Cryptococcus neoformans) [µg/mL] | MIC (Cryptococcus neoformans) [µg/mL] | Activity (Aspergillus fumigatus) | IC90 (Leishmania donovani) | selectivity ratio [1] | Activity (Escherichia coli [2]) | selectivity ratio [3] | IC50 [4] [µM] | IC50 (Plasmodium falciparum [5]) [µg/mL] | Activity (Plasmodium berghei [6]) | Activity (Staphylococcus aureus [8]) | IC50 (Plasmodium falciparum [9]) [µg/mL] | Activity (Staphylococcus aureus [10]) | Activity (Candida albicans [11]) | Activity (Candida albicans [12]) | Activity [13] | Activity (Pseudomonas aeruginosa) | IC90 (Leishmania donovani; Leishmania donovani) [µg/mL] | also measured
COc1cc(NC(C)CCCNC(=O)[C@@H](CCCCN)NC(=O)[C@H](N)CCCCN)c2nc(C(C)(C)C)ccc2c1 (stereo partly drawn) | Non-toxic | 6.5 (≈ 11.4 µM) | 10 (≈ 17.5 µM) | 10 (≈ 17.5 µM) | inactive | inactive | > 8.5 | inactive | > 5 | > 1000 | 4.76 (≈ 8.32 µM) | inactive | inactive | 2.8 (≈ 4.9 µM) | inactive | inactive | inactive | inactive | inactive | – | IC50 (Leishmania donovani): Not Active; Activity (Plasmodium berghei [7]): inactive
COc1cc(NC(C)CCCNC(=O)C[C@H](NC(=O)[C@@H](N)CCCN)C(=O)O)c2nc(C(C)(C)C)ccc2c1 (stereo partly drawn) | Non-toxic | 4 (≈ 7.34 µM) | 20 (≈ 36.7 µM) | 20 (≈ 36.7 µM) | inactive | – | > 7.9 | inactive | > 8.8 | 40 | 2.7 (≈ 4.96 µM) | – | inactive | 3 (≈ 5.51 µM) | inactive | – | – | inactive | inactive | 36 (≈ 66.1 µM) | IC50 (Leishmania donovani; [19]): 20 µg/mL (≈ 36.7 µM); IC50 (Candida albicans [14]): 15 µg/mL (≈ 27.5 µM); MFC (Candida albicans [14]): 20 µg/mL (≈ 36.7 µM); MIC (Candida albicans [14]): 20 µg/mL (≈ 36.7 µM)
COc1cc(NC(C)CCCNC(=O)[C@H](CCCNC(=N)N)NC(=O)[C@@H](N)CCCNC(=N)N)c2nc(C(C)(C)C)ccc2c1 (stereo partly drawn) | Non-toxic | 2.5 (≈ 3.98 µM) | 5 (≈ 7.96 µM) | 5 (≈ 7.96 µM) | inactive | – | > 29 | inactive | > 24.5 | 53 | 0.97 (≈ 1.54 µM) | Active | – | 0.82 (≈ 1.31 µM) | – | – | inactive | inactive | inactive | 31 (≈ 49.4 µM) | IC50 (Leishmania donovani; [19]): 9 µg/mL (≈ 14.3 µM); IC50 (Candida albicans [14]): 15 µg/mL (≈ 23.9 µM); MIC (Candida albicans [14]): 20 µg/mL (≈ 31.9 µM); Activity (Escherichia coli [15]): inactive; IC50 (Staphylococcus aureus [8]): 7 µg/mL (≈ 11.1 µM); MBC (Staphylococcus aureus [8]): 20 µg/mL (≈ 31.9 µM); MIC (Staphylococcus aureus [8]): 10 µg/mL (≈ 15.9 µM); Activity [16]: inactive; Activity (Escherichia coli [17]): inactive; Activity [18]: inactive
C[C@@H]1[C@H](O)[C@@H](C)/C=C/C=C/C=C/C=C/C=C/C=C/C=C/[C@H](O[C@@H]2O[C@H](C)[C@@H](O)[C@H](N)[C@@H]2O)C[C@@H]2O[C@](O)(C[C@@H](O)C[C@@H](O)[C@H](O)CC[C@@H](O)C[C@@H](O)CC(=O)O[C@H]1C)C[C@H](O)[C@H]2C(=O)O [AMPHOTERICIN B] | – | – | 1.5 (≈ 1.62 µM) | – | – | – | – | – | – | – | – | – | – | – | – | – | – | – | – | 0.35 (≈ 0.379 µM) | MIC (Candida albicans [14]): 0.63 µg/mL (≈ 0.682 µM); MFC (Nakaseomyces glabratus): 0.625 µg/mL (≈ 0.676 µM); MIC (Nakaseomyces glabratus): 0.31 µg/mL (≈ 0.335 µM)
COc1cc(NC(C)CCCNC(=O)C[C@@H](NC(=O)[C@H](N)CCCNC(=N)N)C(=O)O)c2nc(C(C)(C)C)ccc2c1 (stereo partly drawn) | Non-toxic | – | – | – | – | inactive | > 9.1 | inactive | > 13.2 | 127 | 1.8 (≈ 3.07 µM) | Active | inactive | 2.6 (≈ 4.43 µM) | inactive | – | – | inactive | inactive | – | IC50 (Leishmania donovani): Not Active
COc1cc(NC(C)CCCNC(=O)CC[C@H](NC(=O)[C@@H](N)CCCNC(=N)N)C(=O)O)c2nc(C(C)(C)C)ccc2c1 (stereo partly drawn) | Non-toxic | 15 (≈ 25 µM) | 20 (≈ 33.3 µM) | 20 (≈ 33.3 µM) | inactive | inactive | > 11.9 | inactive | > 10.3 | 96 | 2.3 (≈ 3.83 µM) | inactive | inactive | 2 (≈ 3.33 µM) | inactive | inactive | inactive | inactive | inactive | – | IC50 (Leishmania donovani): Not Active; Activity (Plasmodium berghei [7]): inactive
COc1cc(NC(C)CCCNC(=O)[C@H](CCCCN)NC(=O)[C@@H](N)CCCCN)c2nc(C(C)(C)C)ccc2c1 (stereo partly drawn) | Non-toxic | 3.5 (≈ 6.12 µM) | 5 (≈ 8.74 µM) | 5 (≈ 8.74 µM) | inactive | – | > 59.5 | inactive | > 37.7 | 73 | 0.63 (≈ 1.1 µM) | Active | inactive | 0.4 (≈ 0.7 µM) | inactive | inactive | inactive | inactive | inactive | 39 (≈ 68.2 µM) | IC50 (Leishmania donovani; [19]): 19 µg/mL (≈ 33.2 µM)
COc1cc(NC(C)CCCNC(=O)[C@H](CCCN)NC(=O)[C@@H](N)CCCN)c2nc(C(C)(C)C)ccc2c1 (stereo partly drawn) | Non-toxic | 3.5 (≈ 6.44 µM) | 5 (≈ 9.2 µM) | 5 (≈ 9.2 µM) | inactive | inactive | > 11.9 | inactive | > 9.5 | 85 | 2.5 (≈ 4.6 µM) | inactive | inactive | 2 (≈ 3.68 µM) | inactive | inactive | inactive | inactive | inactive | – | IC50 (Leishmania donovani; [19]): 20 µg/mL (≈ 36.8 µM); Activity (Plasmodium berghei [7]): inactive
